ChEMBL document CHEMBL4765418, “Discovery of novel quinazolinone derivatives as potential anti-HBV and anti-HCC agents” (Eur J Med Chem, 2020)
pIC50: −log10 of the molar value.

What was measured:
HepG2 = test: Antiproliferative activity against human HepG2 cells assessed as inhibition of cell proliferation after 72 hrs by MTT assay; type: functional, cell-based; conditions: HepG2, 72 h
Summary of the method: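 Cells seeded in 96-well plates and grown 24 h to reach exponential growth, then exposed to test compounds in culture medium for 72 h. Viability read by MTT absorbance at 490 nm relative to untreated cells. IC50 is the concentration giving 50% inhibition of proliferation.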

[1] = Cytotoxicity against human HepG2 2.2.15 cells assessed as reduction in cell viability measured after 72 hrs by MTT assay; type: cell-based
Summary of the method: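 HepG2 2.2.15 cells (HBV-producing; grown in DMEM with 10% FBS, penicillin/streptomycin and 0.38 mg/mL G418) seeded in 96-well plates and grown 24 h, then treated 72 h with compounds. Viability read by MTT absorbance at 490 nm relative to untreated cells. CC50 is the dose causing 50% cell death.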

Hepatitis B virus [2] = test: (§1) Antiviral activity against HBV infected in human HepG2.2.15 cells assessed as inhibition of DNA replication at 0.8 uM supplemented with fresh medium containing compound every 2 days for 6 days by RT-PCR analysis relative to control; type: functional; conditions: HepG2 2.2.15, 144 h, time 6 day
Summary of the method: (§2)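 HepG2 2.2.15 cells (2×10^5/well, 24-well) left 24 h to recover from trypsinization, then given fresh medium with compound (single-point screen at 0.8 μM), renewed every 2 days for 6 days. Intracellular HBV DNA extracted and quantified by real-time PCR. IC50 is the dose giving 50% inhibition of DNA replication, taken from dose–response.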

Hepatitis B virus [3] = test: Antiviral activity against HBV infected in human HepG2.2.15 cells assessed as inhibition of DNA replication supplemented with fresh medium containing compound every 2 days for 6 days by RT-PCR analysis; type: functional, organism-based; conditions: HepG2 2.2.15; summary of the method: as §2
[4] = Selectivity index, ratio of CC50 for human HepG2 2.2.15 cells to IC50 for antiviral activity against HBV infected in human HepG2.2.15 cells assessed as inhibition of DNA replication; type: toxicity, cell-based; conditions: read-out: Ratio CC50/IC50
Hepatitis B virus [5] = test: as §1, with “against lamivudine and entecavir-resistant” for “against”, “HBV harboring rtL180 M/rtM204V/rtT184L mutant” for “HBV”, “100” for “0.8”; type: functional; conditions: HepG2 2.2.15, 144 h, time 6 day
Hepatitis B virus [6] = test: Antiviral activity against HBV infected in human HepG2.2.15 cells assessed as inhibition of DNA replication at 100 uM supplemented with fresh medium containing compound every 2 days for 6 days by RT-PCR analysis relative to control; type: functional; conditions: HepG2 2.2.15, 144 h, time 6 day
Hepatitis B virus [7] = test: Antiviral activity against HBV infected in human HepG2.2.15 cells assessed as inhibition of HBsAg production supplemented with fresh medium containing compound every 3 days for 6 days by EIA relative to control; type: functional, HepG2 2.2.15; conditions: time 6 day
Hepatitis B virus [8] = test: as §1, with “against lamivudine and entecavir-resistant” for “against”, “HBV harboring rtL180 M/rtM204V/rtT184L mutant” for “HBV”; type: functional; conditions: HepG2 2.2.15, 144 h, time 6 day

| SMILES | pIC50 (HepG2) | CC50 at 72 h [1] [µM] | inhibition at 0.8 µM (Hepatitis B virus [2]) [%] | pIC50 (Hepatitis B virus [3]) | selectivity ratio [4] | inhibition at 100 µM (Hepatitis B virus [5]) [%] | inhibition at 100 µM (Hepatitis B virus [6]) [%] | inhibition (INH) (Hepatitis B virus [7]) [%] | inhibition at 0.8 µM (Hepatitis B virus [8]) [%] |
| --- | --- | --- | --- | --- | --- | --- | --- | --- | --- |
| O=c1[nH]cc(F)c(=O)[nH]1 [FLUOROURACIL] | 5.06 | – | – | – | – | – | – | – | – |
| CCN(CC)CCOc1ccc2nc(SCc3cc(C(C)=O)ccc3OC)n(Cc3ccccc3)c(=O)c2c1 | < 4.70 | > 10 | 4.93 | – | – | – | – | – | – |
| COc1ccccc1CSc1nc2ccc(OCCCN(C)C)cc2c(=O)n1Cc1ccco1 | 5.17 | 8.38 | 34.4 | – | – | – | – | – | – |
| COc1ccc(C(C)=O)cc1CSc1nc2ccc(OCCN(C)C)cc2c(=O)n1Cc1ccccc1 | 4.72 | > 10 | 15.6 | – | – | – | – | – | – |
| CCN(CC)CCOc1ccc2nc(SCc3ccccc3)n(Cc3ccccc3)c(=O)c2c1 | < 4.70 | > 10 | 64.5 | 6.18 | > 15.2 | – | – | – | – |
| CCN(CC)CCOc1ccc2nc(SCc3ccccc3OC)n(Cc3ccco3)c(=O)c2c1 | 4.72 | > 10 | 52.6 | 6.11 | > 13 | – | – | – | – |
| CN(C)CCOc1ccc2nc(SCc3ccccc3)n(Cc3ccccc3)c(=O)c2c1 | < 4.70 | > 10 | 65.5 | 6.17 | > 14.7 | – | – | – | – |
| CCN(CC)CCOc1ccc2nc(SCc3ccccc3OC)n(Cc3ccccc3)c(=O)c2c1 | < 4.70 | > 10 | 9.8 | – | – | – | – | – | – |
| CN(C)CCOc1ccc2nc(SCc3ccccc3)n(Cc3cccs3)c(=O)c2c1 | – | > 10 | 53.6 | 6.11 | > 13 | – | – | – | – |
| CCN(CC)CCOc1ccc2nc(SCc3cc(C(C)=O)ccc3OC)n(Cc3ccco3)c(=O)c2c1 | 4.77 | > 10 | 45.2 | – | – | – | – | – | – |
| Nc1ccn([C@@H]2CS[C@H](CO)O2)c(=O)n1 [LAMIVUDINE] | – | > 100 | 84.4 | > 7.00 | > 1000 | 15.7 | 90 | 9.09 | – |
| CCN(CC)CCOc1ccc2nc(SCc3ccccc3)n(Cc3ccco3)c(=O)c2c1 | 4.76 | > 10 | 67.5 | 6.20 | > 15.9 | – | – | 13.64 | 58.9 |
